Results from ChEMBL document CHEMBL1275403 (J Med Chem, 2010).
pEC50: −log10 of the molar value.

How the values were obtained:
[1] = Antiprion activity against scrapie prion protein-infected mouse ScGT1 cells assessed as accumulation of PrPSc after 5 days by Western blotting; format: cell-based; details: ScGT1, 120 h
How it was run: (§1)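 ScGT1 cells in DMEM with 10% FBS were split 1:10 into Petri dishes and grown 2 days at 37 °C, 5% CO2. Non-toxic compound concentrations (10 nM–2 μM) were then added. After 5 days, cell proteins were extracted, quantified, proteinase K-digested and western-blotted. PK-resistant PrPSc was quantified by densitometry. EC50 is half-maximal inhibition. Values are mean of three experiments with SD.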

[2] = Cytotoxicity against mouse ScGT1 cells assessed as cell viability at EC50 after 5 days by calcein-AM assay; format: cell-based; details: read-out: INH
How it was run: (§2)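 ScGT1 cells in DMEM with 10% FBS were plated at 25000 cells/well. Compounds were dissolved in DMSO, diluted in PBS and added at 10 nM–10 μM. Cells were incubated 5 days at 37 °C, 5% CO2. Viability was read by calcein-AM fluorescence as average percent viable cells versus untreated control. Values are mean of three experiments with SD.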

ScGT1 [3] = assay: Antiprion activity against scrapie prion protein-infected mouse ScGT1 cells assessed as accumulation of PrPSc at 1 uM after 5 days by Western blotting; format: cell-based; how it was run: as §1
[4] = Cytotoxicity against mouse ScGT1 cells assessed as cell viability at 1 uM after 5 days by calcein-AM assay; format: cell-based; details: read-out: Activity; how it was run: as §2
[5] = Inhibition of scrapie prion protein-mediated lag phase prion fibril formation after 72 hrs by amyloid seeding assay
How it was run: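 In vitro amyloid seeding assay of recombinant PrP fibril formation, with compounds at 2 μM. The read-out is lag phase in hours, compared against an untreated control. Significance was tested by Student's t-test, n = 4.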

[6] = Antioxidant activity in mouse ScGT1 cells assessed as inhibition of ROS formation at 1 uM after 3 hrs by TBARS assay; format: functional; details: ScGT1, 3 h
How it was run: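 ScGT1 cells were treated at 1 μM, and lipid hydroperoxides and aldehydes were measured by the TBARS assay. Results are expressed as average percent TBARS of treated cells versus untreated cells. A water-soluble vitamin E derivative served as positive control. Values are mean ± SD, n = 3.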

[7] = Cytotoxicity against mouse ScGT1 cells assessed as cell viability at 0.2 uM after 5 days by calcein-AM assay; format: cell-based; details: read-out: Activity; how it was run: as §2
ScGT1 [8] = assay: Antiprion activity against scrapie prion protein-infected mouse ScGT1 cells assessed as accumulation of PrPSc at 0.2 uM after 5 days by Western blotting; format: cell-based; how it was run: as §1

| SMILES | pEC50 [1] | viability at 120 h [2] [%] | inhibition (ScGT1 [3]) [%] | viability at 120 h, 1 µM [4] [%] | TIME [5] [h] | inhibition at 1 µM [6] [%] | viability at 120 h, 0.2 µM [7] [%] | inhibition (ScGT1 [8]) [%] |
| --- | --- | --- | --- | --- | --- | --- | --- | --- |
| O=C1C=C(NCCCNc2ccnc3cc(Cl)ccc23)C(=O)C=C1NCCCNc1ccnc2cc(Cl)ccc12 | 6.14 | 99.6 | 85.5 | 100 | 53 | 83 | – | – |
| O=C1C=C(NCCCNCCCNc2ccnc3cc(Cl)ccc23)C(=O)C=C1NCCCNCCCNc1ccnc2cc(Cl)ccc12 | 5.92 | 91.3 | 49.1 | 105 | 40 | 83 | – | – |
| COc1ccc2nc3cc(Cl)ccc3c(NCCCN3CCN(CCCNc4c5ccc(Cl)cc5nc5ccc(OC)cc45)CC3)c2c1 | 6.49 | 92.4 | 102 | 75.6 | 55 | 93 | – | – |
| O=C1C=C(NCCCNCCCNc2c3c(nc4ccccc24)CCCC3)C(=O)C=C1NCCCNCCCNc1c2c(nc3ccccc13)CCCC2 | – | – | 3.4 | 95.4 | – | – | – | – |
| COc1ccc2nc3cc(Cl)ccc3c(NCCNC3=CC(=O)C(NCCNc4c5ccc(Cl)cc5nc5ccc(OC)cc45)=CC3=O)c2c1 | – | – | – | 18.2 | – | – | 80.1 | 3.1 |
| O=C1C=C(NCCNc2c3c(nc4ccccc24)CCCC3)C(=O)C=C1NCCNc1c2c(nc3ccccc13)CCCC2 | – | – | 7.1 | 108 | – | – | – | – |
| COc1ccc2nc3cc(Cl)ccc3c(NCCCNCCCNC3=CC(=O)C(NCCCNCCCNc4c5ccc(Cl)cc5nc5ccc(OC)cc45)=CC3=O)c2c1 | – | – | – | 1.5 | – | – | 65.8 | 5.4 |
| O=C1C=C(NCCCNc2c3c(nc4cc(Cl)ccc24)CCCC3)C(=O)C=C1NCCCNc1c2c(nc3cc(Cl)ccc13)CCCC2 | 6.77 | 102 | 105 | 78.6 | 57 | 69 | – | – |
| O=C1C=C(NCCNc2ccnc3cc(Cl)ccc23)C(=O)C=C1NCCNc1ccnc2cc(Cl)ccc12 | – | – | 6.2 | 115 | – | – | – | – |
| COc1ccc2nccc(NCCCNC3=CC(=O)C(NCCCNc4ccnc5ccc(OC)cc45)=CC3=O)c2c1 | – | – | 4.7 | 87.2 | – | – | – | – |
| COc1ccc2nc3cc(Cl)ccc3c(NCCCNC3=CC(=O)C(NCCCNc4c5ccc(Cl)cc5nc5ccc(OC)cc45)=CC3=O)c2c1 | 6.17 | 75.2 | 89.7 | 65.5 | 45 | 83 | – | – |
| Cc1c(C)c2c(c(C)c1O)CCC(C)(C(=O)O)O2 (configuration not stated) [TROLOX] | – | – | – | – | – | 71 | – | – |
| O=C1C=C(NCCCNc2ccnc3cc(Cl)ccc23)C(=O)c2ccccc21 | – | – | 2.9 | 94.3 | – | – | – | – |
